The term Ki denotes the dissociation constant of the complex between target and ligand, obtained from inhibition or displacement. The EC50 is the concentration needed to bring the measured effect to its halfway point. By Emax is commonly meant the maximal effect, on the per cent scale that the assay sets.

Assay [1] deals with T1, Muscarinic acetylcholine receptor M1 (Homo sapiens, UniProt P11229).
T1 sequence (P11229 whole entry): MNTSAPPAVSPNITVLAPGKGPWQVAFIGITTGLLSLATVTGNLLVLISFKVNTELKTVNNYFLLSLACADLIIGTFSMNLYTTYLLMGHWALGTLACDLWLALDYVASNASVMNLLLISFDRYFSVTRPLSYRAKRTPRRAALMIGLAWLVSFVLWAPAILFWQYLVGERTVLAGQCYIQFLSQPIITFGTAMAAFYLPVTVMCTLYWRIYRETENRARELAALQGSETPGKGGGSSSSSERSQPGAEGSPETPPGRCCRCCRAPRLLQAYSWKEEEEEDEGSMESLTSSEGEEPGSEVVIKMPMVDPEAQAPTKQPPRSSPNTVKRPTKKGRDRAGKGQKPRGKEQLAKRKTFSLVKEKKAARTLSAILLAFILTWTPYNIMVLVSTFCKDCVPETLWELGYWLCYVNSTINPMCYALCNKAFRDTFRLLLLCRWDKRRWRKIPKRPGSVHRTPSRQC
As to the kind of experiment: Displacement of [3H]N-methyl-scopolamine bromide from human recombinant muscarinic M1 receptor expressed in HEK293T cell membranes after 1 hr by liquid scintillation counting method. The assay is classed as cell-based, HEK-293T.

For assay [2], the target named is T2, Muscarinic acetylcholine receptor M2 (Homo sapiens, UniProt P08172).
T2 sequence (P08172 whole entry): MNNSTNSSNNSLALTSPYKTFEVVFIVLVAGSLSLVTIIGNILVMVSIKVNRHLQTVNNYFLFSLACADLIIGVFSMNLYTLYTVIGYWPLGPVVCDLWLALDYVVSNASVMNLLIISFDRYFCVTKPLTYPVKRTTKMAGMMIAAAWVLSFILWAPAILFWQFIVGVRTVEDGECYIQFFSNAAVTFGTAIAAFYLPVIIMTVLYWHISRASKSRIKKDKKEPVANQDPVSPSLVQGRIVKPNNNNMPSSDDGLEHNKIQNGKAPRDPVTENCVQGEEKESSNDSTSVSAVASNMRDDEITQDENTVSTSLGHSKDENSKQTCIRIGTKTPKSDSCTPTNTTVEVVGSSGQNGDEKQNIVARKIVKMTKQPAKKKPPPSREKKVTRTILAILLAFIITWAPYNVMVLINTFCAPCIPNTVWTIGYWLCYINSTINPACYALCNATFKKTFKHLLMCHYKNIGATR
As to the kind of experiment: Displacement of [3H]N-methyl-scopolamine bromide from human recombinant muscarinic M2 receptor expressed in HEK293T cell membranes after 1 hr by liquid scintillation counting method. Also on record: species or system HEK-293T. A general note: Displacement assays read how much labelled ligand stays bound in the presence of the test substance.

Assay [3] addresses Muscarinic acetylcholine receptor M3 (Homo sapiens, UniProt P20309). Description: Displacement of [3H]N-methyl-scopolamine bromide from human recombinant muscarinic M3 receptor expressed in HEK293T cell membranes after 1 hr by liquid scintillation counting method. In kind it is cell-based, HEK-293T.
In assay [4] the target is T2, Muscarinic acetylcholine receptor M2. As to the kind of experiment: Agonist activity at human recombinant muscarinic M2 receptor co-expressed with Galphaqi5-HA in African green monkey COS7 cells assessed as IP accumulation after 2 hrs in presence of myo-[3H]inositol by liquid scintillation counting method. In kind it is functional.
In assay [5] the target is T3, Muscarinic acetylcholine receptor M2 (Homo sapiens) (UniProt P08172).
T3 sequence (whole entry): T2 sequence (P08172 whole entry)
Description: Agonist activity at human recombinant muscarinic M2 receptor co-expressed with Galphaqi5-HA in African green monkey COS7 cells assessed as IP accumulation after 2 hrs in presence of myo-[3H]inositol by liquid scintillation counting method relative to carbachol. The assay is classed as functional.

The target in assay [6] is T3, Muscarinic acetylcholine receptor M2 (Homo sapiens). Description: Agonist activity at human recombinant muscarinic M2 receptor co-expressed with Galphaqi5-HA in African green monkey COS7 cells assessed as IP accumulation at 100 uM after 2 hrs in presence of myo-[3H]inositol by liquid scintillation counting method relative to carbachol. The assay is classed as functional.

The target of assay [7] is Neuronal acetylcholine receptor; alpha4/beta2 (Homo sapiens, UniProt P17787+P43681). Description: Displacement of [3H]cytisine from alpha4beta2 nAChR expressed in human recombinant SH-SY5Y cell membranes after 120 mins.
Assay [8] concerns the target T3, Muscarinic acetylcholine receptor M2 (Homo sapiens). As to the kind of experiment: Agonist activity at Gi/o coupled recombinant human M2 mAChR expressed in CHO-FlpIn cells assessed as IP-one accumulation after 40 mins by HTRF assay. The assay is classed as cell-based. Summed up:
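Stably transfected CHO-FlpIn whole cells, 20000/well, grown overnight at 37 °C with 5% CO2. Cells were washed with PBS, then held 60 min at 37 °C in HEPES stimulation buffer with 50 mM LiCl, pH 7.4. ACh or test ligand was added and incubated 40 min.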
In general terms: In TR-FRET formats the signal depends on donor and acceptor labels being close together.

Active and inactive are the calls of the source. The rule behind the calls is not given here.

Muscarinic acetylcholine receptor M3, sequence (P20309 whole entry): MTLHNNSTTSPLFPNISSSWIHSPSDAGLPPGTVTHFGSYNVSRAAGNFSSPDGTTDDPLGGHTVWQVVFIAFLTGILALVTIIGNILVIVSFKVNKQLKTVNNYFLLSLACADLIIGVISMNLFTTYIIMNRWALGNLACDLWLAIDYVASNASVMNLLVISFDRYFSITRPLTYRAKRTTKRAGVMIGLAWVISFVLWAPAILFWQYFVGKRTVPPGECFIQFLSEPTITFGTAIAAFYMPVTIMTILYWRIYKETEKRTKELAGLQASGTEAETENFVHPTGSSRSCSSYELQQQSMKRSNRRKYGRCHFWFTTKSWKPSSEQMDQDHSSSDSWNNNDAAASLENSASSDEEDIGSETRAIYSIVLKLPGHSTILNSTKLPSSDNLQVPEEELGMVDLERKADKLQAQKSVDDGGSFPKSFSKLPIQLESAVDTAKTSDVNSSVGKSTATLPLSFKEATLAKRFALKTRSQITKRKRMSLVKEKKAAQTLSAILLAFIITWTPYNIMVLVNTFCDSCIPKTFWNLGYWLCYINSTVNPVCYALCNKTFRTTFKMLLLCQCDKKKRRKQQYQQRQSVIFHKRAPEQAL
Neuronal acetylcholine receptor; alpha4/beta2, sequence (P17787 whole entry): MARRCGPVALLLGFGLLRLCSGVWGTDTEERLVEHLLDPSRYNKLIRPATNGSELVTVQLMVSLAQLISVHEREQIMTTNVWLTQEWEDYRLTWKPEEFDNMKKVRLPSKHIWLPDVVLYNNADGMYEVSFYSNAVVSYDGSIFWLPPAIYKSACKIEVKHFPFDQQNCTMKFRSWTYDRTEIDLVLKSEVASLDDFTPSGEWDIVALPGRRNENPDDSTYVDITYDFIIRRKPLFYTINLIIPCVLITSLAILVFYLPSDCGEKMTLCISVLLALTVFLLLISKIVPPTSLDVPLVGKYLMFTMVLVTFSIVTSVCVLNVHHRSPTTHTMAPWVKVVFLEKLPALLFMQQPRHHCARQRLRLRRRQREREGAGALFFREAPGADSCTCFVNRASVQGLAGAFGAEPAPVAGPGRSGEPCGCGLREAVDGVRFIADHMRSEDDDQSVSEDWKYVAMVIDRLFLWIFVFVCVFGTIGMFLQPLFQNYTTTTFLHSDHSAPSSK
Neuronal acetylcholine receptor; alpha4/beta2, sequence (P43681 whole entry): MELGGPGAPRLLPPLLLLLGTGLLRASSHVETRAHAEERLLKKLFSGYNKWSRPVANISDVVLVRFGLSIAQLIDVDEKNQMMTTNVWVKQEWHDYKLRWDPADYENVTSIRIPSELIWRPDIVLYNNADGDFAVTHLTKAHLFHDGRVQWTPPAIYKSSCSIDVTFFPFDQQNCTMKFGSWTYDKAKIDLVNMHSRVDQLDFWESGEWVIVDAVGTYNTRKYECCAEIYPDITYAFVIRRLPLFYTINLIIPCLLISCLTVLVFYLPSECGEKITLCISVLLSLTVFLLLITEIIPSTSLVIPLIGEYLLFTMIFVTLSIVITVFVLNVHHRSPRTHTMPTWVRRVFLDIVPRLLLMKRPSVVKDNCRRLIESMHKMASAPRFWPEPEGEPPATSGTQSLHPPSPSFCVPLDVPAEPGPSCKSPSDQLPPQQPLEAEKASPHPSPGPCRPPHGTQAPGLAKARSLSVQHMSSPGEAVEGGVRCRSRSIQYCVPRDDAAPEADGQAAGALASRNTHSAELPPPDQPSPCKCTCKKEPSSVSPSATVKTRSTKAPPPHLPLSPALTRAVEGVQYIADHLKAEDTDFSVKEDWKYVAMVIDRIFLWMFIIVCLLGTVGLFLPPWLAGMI

With `COc1cccc2c1CC[N+](C)(C)C2`, the Ki in assay [1] was 14 µM; in assay [2], 26 µM; in assay [3] it was 24 µM.
On to `COc1cccc2c1CC(C[N+](C)(C)C)CC2` (centres undefined), for which the Ki stood at 1.8 µM in assay [1], 1.3 µM in assay [2] and 3.9 µM in assay [3].
Take `COc1cccc2c1CC(N(C)C)CC2` (centres undefined): the Ki is 2 µM in assay [1], 1.2 µM in assay [2] and 0.83 µM in assay [3].
For `COc1cccc2c1CC([N+](C)(C)C)CC2` (centres undefined), in that order: 1 µM, 0.93 µM and 2 µM.
With `C[N+](C)(C)C1CCc2cccc(O)c2C1` (centres undefined), the inhibition constant (Ki) in assay [1] came to 2.9 µM; in assay [2] it was 4.2 µM; in assay [3] it was 16 µM.
In the case of `CN1CCCC(OCc2cccnc2)C1` (centres undefined), the Ki is 20 µM in assay [1], 46 µM in assay [2] and 42 µM in assay [3]. Further, the EC50 in assay [4] was found to be 50 µM. The Emax in assay [5] was 33%.
For the molecule `CN1CCC(COCc2cccnc2)C1` (centres undefined), the inhibition constant (Ki) came to 38 µM in assay [1], 39 µM in assay [2] and 75 µM in assay [3]. The EC50 in assay [4] was over 100 µM. The Emax in assay [6] stood at 38%.
Regarding `c1cncc(COC2CCCNC2)c1` (centres undefined), the Ki in assay [1] turned out to be 10 µM; in assay [2], 17 µM; in assay [3] it was 10 µM; in assay [7], 0.0016 µM. Further, the concentration for a half-maximal effect (EC50) in assay [4] amounted to 13 µM. Moreover, the Emax in assay [5] is 60%.
`C[N+](C)(C)CCc1cccc(Cl)c1`: the figures for the inhibition constant Ki in assay [1], in assay [2] and in assay [3] were 4.5 µM, 4.8 µM and 5.8 µM, respectively. Further, in assay [6], the Emax is under 10%.
On to `C[N+](C)(C)C1CCc2ccc3ccoc3c2C1` (centres undefined), for which the values for the inhibitory constant (Ki) in assay [1], in assay [2] and in assay [3] were 0.38 µM, 0.79 µM and 0.69 µM, respectively. Further, in assay [4], the half-maximal effective concentration (EC50) amounted to 2.3 µM. Moreover, the Emax in assay [5] was -8.3%.
For `C[N+](C)(C)CCc1cccc(O)c1`, in that order: 20 µM, 14 µM, 13 µM, 10 µM and 44%.
Take `COc1cccc(/C=C/C[N+](C)(C)C)c1`: the Ki in assay [1] was 16 µM; in assay [2] it was 22 µM; in assay [3], 21 µM.
With `COc1ccc(F)c(CC[N+](C)(C)C)c1`, the results for the Ki in assay [1], in assay [2] and in assay [3] were 7.1 µM, 0.98 µM and 14 µM, respectively. Besides, the EC50 in assay [4] turned out to be 23 µM. Further, the Emax in assay [5] came out at 44%.
Regarding `COc1ccccc1CC[N+](C)(C)C`, the Ki in assay [1] came out at 4.9 µM; in assay [2], 5.7 µM; in assay [3], 4.7 µM. In addition, the EC50 in assay [4] stood at 9.1 µM. The Emax in assay [5] is 21%.
Turning to `C[N+](C)(C)CC#CCOC1=NOCC1`, the values for the Ki in assay [1], in assay [2] and in assay [3] were 0.35 µM, 0.0049 µM and 0.55 µM, respectively. In assay [4], the concentration for a half-maximal effect (EC50) came to 0.00028 µM. Besides, in assay [5], the Emax is 125%.
In the case of `CC(=O)OCC[N+](C)(C)C`, the result in assay [8] was inactive.
With `COc1cccc(C#CC[N+](C)(C)C)c1`, the figures for the Ki in assay [1], in assay [2] and in assay [3] were 20 µM, 50 µM and 20 µM, respectively.
As to `COc1cccc(C(=O)C[N+](C)(C)C)c1`, the values for the Ki in assay [1], in assay [2] and in assay [3] were 0.17 µM, 2.4 µM and 0.21 µM, respectively. In addition, the Emax in assay [6] is under 10%.
For `COc1cccc(C(O)C[N+](C)(C)C)c1` (centres undefined), in that order: 13 µM, 29 µM, 12 µM and under 10%.
For the molecule `CCOc1cccc(CC[N+](C)(C)C)c1`, the results for the Ki in assay [1], in assay [2] and in assay [3] were 42 µM, 27 µM and 43 µM, respectively. In assay [6], the Emax was found to be 40%.
For the molecule `c1csc(COC2CCNC2)n1` (centres undefined), the inhibitory constant (Ki) was determined as 4.2 µM in assay [1], 6 µM in assay [2] and 4.1 µM in assay [3]. For the same molecule, the half-maximal effective concentration (EC50) in assay [4] is 9.9 µM. Further, in assay [5], the Emax turned out to be 74%.
Take `COc1ccccc1C[N+](C)(C)C`: the Ki in assay [1] was 26 µM; in assay [2] it was over 50 µM; in assay [3] it was over 50 µM. Besides, the EC50 in assay [4] worked out at 18 µM. For the same molecule, the Emax in assay [5] was 51%.
On to `CN(C)C1CCc2cccc(O)c2C1` (centres undefined), for which the Ki in assay [1] is over 50 µM; in assay [2], over 50 µM; in assay [3], 28 µM.
Take `COc1cccc2c1CCC([N+](C)(C)C)C2` (centres undefined): the inhibition constant (Ki) amounted to 2.5 µM in assay [1], 4.4 µM in assay [2] and 4 µM in assay [3].
Turning to `C[N+](C)(C)CCc1ccc2ccoc2c1`, the figures for the inhibition constant Ki in assay [1], in assay [2] and in assay [3] were 0.023 µM, 0.14 µM and 0.041 µM, respectively. Moreover, the concentration giving a half-maximal response (EC50) in assay [4] stood at 0.22 µM. Moreover, in assay [5], the Emax was -14%.
On to `CNCCc1cccc(OC)c1`, for which the inhibition constant (Ki) turned out to be 0.74 µM in assay [1], 1 µM in assay [2] and 0.78 µM in assay [3]. Also, the concentration giving a half-maximal response (EC50) in assay [4] amounted to 8.2 µM. Besides, the Emax in assay [5] is -12%.
In the case of `C[N+](C)(C)CCc1cccc(OC(F)(F)F)c1`, the figures for the Ki in assay [1], in assay [2] and in assay [3] were 7.8 µM, 9.2 µM and 11 µM, respectively. The Emax in assay [6] is under 10%.
On to `C[N+](C)(C)CCCc1ccc2ccoc2c1`, for which the Ki stood at 0.063 µM in assay [1], 0.23 µM in assay [2] and 0.14 µM in assay [3]. For the same molecule, the EC50 in assay [4] is 0.027 µM. For the same molecule, the Emax in assay [5] was determined as 12%.
For the molecule `C[N+]1(C)CCC(OCc2nccs2)C1` (centres undefined), the Ki in assay [1] worked out at 6.1 µM; in assay [2], 10 µM; in assay [3], 12 µM. Moreover, in assay [4], the EC50 came out at 10 µM. For the same molecule, the Emax in assay [5] amounted to 28%.
As for `COc1cccc(C2CC2C[N+](C)(C)C)c1` (centres undefined), the figures for the inhibition constant Ki in assay [1], in assay [2] and in assay [3] were 7.3 µM, 15 µM and 8.7 µM, respectively.
For the molecule `COc1cccc2c1CCC(C[N+](C)(C)C)C2` (centres undefined), the Ki in assay [1] stood at 17 µM; in assay [2] it was 14 µM; in assay [3] it was 25 µM.
`c1cncc(COCC2CCNC2)c1` (centres undefined): the Ki in assay [1] amounted to 18 µM; in assay [2], 11 µM; in assay [3], 36 µM; in assay [7], 0.2 µM. Besides, the concentration for a half-maximal effect (EC50) in assay [4] was found to be 29 µM. Moreover, the Emax in assay [5] came to 74%.
On to `COc1cccc2c1C[N+](C)(C)CC2`, for which the inhibitory constant (Ki) came to 17 µM in assay [1], 6.3 µM in assay [2] and 5.8 µM in assay [3].
